ChEMBL document CHEMBL1671805, “Biotin ergopeptide probes for dopamine receptors” (J Med Chem, 2011)
Active and inactive are the calls of the source. The rule behind the calls is not given here.

Experiments:
[1] = biological target: Somatostatin receptor type 5 (Homo sapiens) (UniProt P35346); assay: Displacement of [125I]-Tyr11-somatostatin 14 from SST5 receptor
In short: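 Membranes were incubated with 0.1 nM [125I]-Tyr11-somatostatin 14 for 3 h at 22 C in 50 mM Tris-HCl pH 7.4 with 10 mM MgCl2. Nonspecific binding was taken with 100 nM somatostatin. Bound ligand was separated by filtration and counted.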

[2] = biological target: D(1A) dopamine receptor (Homo sapiens) (UniProt P21728); assay: Agonist activity at human dopamine D1 receptor expressed in CHO cells assessed as decrease of Akt phosphorylation at Ser473 in presence of SCH23390; type: functional, cell-based
D(1A) dopamine receptor (Homo sapiens), sequence (P21728 whole entry): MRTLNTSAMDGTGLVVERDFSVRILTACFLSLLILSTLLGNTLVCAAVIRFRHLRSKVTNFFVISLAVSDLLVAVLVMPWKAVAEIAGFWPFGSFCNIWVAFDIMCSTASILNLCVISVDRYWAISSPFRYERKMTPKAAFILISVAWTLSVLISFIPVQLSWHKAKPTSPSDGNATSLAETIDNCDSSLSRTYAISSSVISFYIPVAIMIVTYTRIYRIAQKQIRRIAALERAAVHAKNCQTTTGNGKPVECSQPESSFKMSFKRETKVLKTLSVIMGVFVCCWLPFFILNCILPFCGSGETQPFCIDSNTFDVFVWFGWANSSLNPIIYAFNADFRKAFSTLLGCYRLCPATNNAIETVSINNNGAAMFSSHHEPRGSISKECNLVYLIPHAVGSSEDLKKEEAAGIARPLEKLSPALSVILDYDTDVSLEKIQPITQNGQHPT
In short: (§1)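 Transiently transfected CHO cells (human D1R for D1 lines, D2R for D2 lines; 2 μg cDNA, PEI) were serum-starved 16 h. They were optionally pretreated 5 min with 5 or 50 μM antagonist (SCH23390 for D1R, raclopride for D2R), then given increasing ligand concentrations for 5 min. Lysates were western-blotted for phospho-ERK1/2 or P-Ser473Akt, normalized to total ERK. Mean ± SEM of four independent experiments.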

[3] = Displacement of [3H]-YM09151-2 from dopamine D2 receptor high binding affinity site in lamb brain striatum membranes at 25 uM; type: cell membranes, Ovis aries, Membrane
In short: (§2)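 Lamb striatal membranes (0.5 mg prot/mL) in 50 mM Tris-HCl pH 7.4 with 10 mM MgCl2 were incubated 2 h at 22 C. Radioligand was 0.9 nM [3H]-SCH23390 (D1) or 0.7 nM [3H]-YM09151-2 (D2). Screens used 25 μM compound; competition used increasing concentrations. Nonspecific binding was taken with 10 μM SCH23390 (D1) or raclopride (D2). Bound ligand was filtered and counted. KD values came from a two-state dimer receptor model fit.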

[4] = Displacement of [3H]-YM09151-2 from dopamine D2 receptor low binding affinity site in lamb brain striatum membranes at 25 uM; type: cell membranes, Ovis aries, Membrane; in short: as §2
[5] = biological target: D(2) dopamine receptor (Homo sapiens) (UniProt P14416); assay: Agonist activity at human dopamine D2 receptor expressed in CHO cells assessed as decrease of Akt phosphorylation at Ser473; type: functional, cell-based; in short: as §1
D(2) dopamine receptor (Homo sapiens), sequence (P14416 whole entry): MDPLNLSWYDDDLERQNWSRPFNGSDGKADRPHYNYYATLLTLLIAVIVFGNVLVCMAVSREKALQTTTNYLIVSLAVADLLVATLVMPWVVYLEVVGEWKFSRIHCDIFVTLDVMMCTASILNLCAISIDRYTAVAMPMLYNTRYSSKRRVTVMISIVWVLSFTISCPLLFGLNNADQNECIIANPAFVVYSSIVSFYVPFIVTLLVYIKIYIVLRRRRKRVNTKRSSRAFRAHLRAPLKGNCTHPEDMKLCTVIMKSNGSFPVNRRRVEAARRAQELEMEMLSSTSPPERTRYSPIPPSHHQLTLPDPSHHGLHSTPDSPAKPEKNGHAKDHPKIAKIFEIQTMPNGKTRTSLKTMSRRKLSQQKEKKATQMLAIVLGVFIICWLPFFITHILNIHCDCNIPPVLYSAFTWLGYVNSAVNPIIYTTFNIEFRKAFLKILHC

[6] = biological target: D(2) dopamine receptor (Homo sapiens) (UniProt P14416); assay: Agonist activity at human dopamine D2 receptor expressed in CHO cells assessed as increase of ERK1/2 phosphorylation; type: functional, cell-based; in short: as §1
[7] = Displacement of [3H]-SCH23390 from dopamine D1 receptor low binding affinity site in lamb brain striatum membranes at 25 uM; type: cell membranes, Ovis aries, Membrane; in short: as §2
D(3) dopamine receptor [8] = biological target: T1, D(3) dopamine receptor (Homo sapiens, UniProt P35462); assay: Displacement of [3H]-raclopride from human dopamine D3 receptor high binding affinity site expressed in CHO cells; type: cell-based
T1 sequence (P35462 whole entry): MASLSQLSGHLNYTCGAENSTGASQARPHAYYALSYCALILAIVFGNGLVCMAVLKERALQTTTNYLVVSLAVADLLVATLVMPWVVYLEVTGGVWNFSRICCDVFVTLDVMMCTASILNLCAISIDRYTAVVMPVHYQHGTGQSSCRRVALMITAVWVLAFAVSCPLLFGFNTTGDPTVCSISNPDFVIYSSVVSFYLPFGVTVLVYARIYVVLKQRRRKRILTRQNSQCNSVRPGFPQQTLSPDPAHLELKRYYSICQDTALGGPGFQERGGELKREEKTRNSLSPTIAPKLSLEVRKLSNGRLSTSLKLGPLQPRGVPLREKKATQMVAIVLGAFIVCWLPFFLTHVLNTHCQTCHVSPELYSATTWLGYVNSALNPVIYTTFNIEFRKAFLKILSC
In short: (§3)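 Membranes (0.5 mg prot/mL) from CHO cells transiently transfected with 2 μg human D3R cDNA were incubated with 4 nM [3H]-raclopride and increasing competitor for 2 h at 22 C in Tris-HCl pH 7.4 with 10 mM MgCl2. Nonspecific binding was taken with 10 μM raclopride. High- and low-affinity KD values came from a two-state dimer receptor model fit. Triplicate.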

[9] = biological target: Metabotropic glutamate receptor 5 (Homo sapiens) (UniProt P41594); assay: Displacement of [3H]-quisqualic acid from mGlu5 receptor
Metabotropic glutamate receptor 5 (Homo sapiens), sequence (P41594 21-1212 limits assumed): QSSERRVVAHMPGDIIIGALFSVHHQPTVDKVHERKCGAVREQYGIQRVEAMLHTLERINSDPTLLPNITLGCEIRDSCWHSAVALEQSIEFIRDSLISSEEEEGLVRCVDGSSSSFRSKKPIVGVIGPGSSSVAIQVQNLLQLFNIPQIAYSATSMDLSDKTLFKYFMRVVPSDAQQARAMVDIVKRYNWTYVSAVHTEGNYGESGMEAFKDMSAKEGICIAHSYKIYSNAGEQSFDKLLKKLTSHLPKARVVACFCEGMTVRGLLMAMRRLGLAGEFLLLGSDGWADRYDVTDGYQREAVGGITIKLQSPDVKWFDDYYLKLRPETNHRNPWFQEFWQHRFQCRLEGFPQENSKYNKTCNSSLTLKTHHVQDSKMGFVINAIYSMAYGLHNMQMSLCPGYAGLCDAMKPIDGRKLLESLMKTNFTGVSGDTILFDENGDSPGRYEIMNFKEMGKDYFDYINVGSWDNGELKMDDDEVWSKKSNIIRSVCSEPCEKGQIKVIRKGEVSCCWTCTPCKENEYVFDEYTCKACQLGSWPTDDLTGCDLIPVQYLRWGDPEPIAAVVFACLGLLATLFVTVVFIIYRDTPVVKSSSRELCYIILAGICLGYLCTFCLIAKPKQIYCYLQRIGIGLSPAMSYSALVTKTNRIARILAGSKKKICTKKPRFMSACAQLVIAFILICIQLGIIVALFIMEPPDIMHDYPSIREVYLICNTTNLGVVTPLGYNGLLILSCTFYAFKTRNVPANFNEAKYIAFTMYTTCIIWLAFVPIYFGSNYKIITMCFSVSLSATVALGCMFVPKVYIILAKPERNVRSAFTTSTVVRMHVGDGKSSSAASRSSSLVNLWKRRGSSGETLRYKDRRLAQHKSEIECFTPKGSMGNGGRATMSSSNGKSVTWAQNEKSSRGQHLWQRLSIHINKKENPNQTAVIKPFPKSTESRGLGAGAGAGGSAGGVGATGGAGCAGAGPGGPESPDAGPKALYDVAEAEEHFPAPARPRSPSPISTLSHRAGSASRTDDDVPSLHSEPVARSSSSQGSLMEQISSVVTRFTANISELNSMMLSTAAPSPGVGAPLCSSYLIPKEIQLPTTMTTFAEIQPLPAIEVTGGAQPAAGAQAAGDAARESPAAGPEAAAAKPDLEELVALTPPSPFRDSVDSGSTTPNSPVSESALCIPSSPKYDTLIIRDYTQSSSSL
In short: (§4)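 Membranes were incubated with 27 nM [3H]-quisqualic acid for 2 h at 22 C in 50 mM Tris-HCl pH 7.4 with 10 mM MgCl2. Nonspecific binding was taken with 10 μM quisqualic acid. Bound ligand was filtered and counted.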

[10] = biological target: Histamine H3 receptor (Homo sapiens) (UniProt Q9Y5N1); assay: Displacement of [3H]-RAMH from histamine H3 receptor
Histamine H3 receptor (Homo sapiens), sequence (Q9Y5N1 whole entry): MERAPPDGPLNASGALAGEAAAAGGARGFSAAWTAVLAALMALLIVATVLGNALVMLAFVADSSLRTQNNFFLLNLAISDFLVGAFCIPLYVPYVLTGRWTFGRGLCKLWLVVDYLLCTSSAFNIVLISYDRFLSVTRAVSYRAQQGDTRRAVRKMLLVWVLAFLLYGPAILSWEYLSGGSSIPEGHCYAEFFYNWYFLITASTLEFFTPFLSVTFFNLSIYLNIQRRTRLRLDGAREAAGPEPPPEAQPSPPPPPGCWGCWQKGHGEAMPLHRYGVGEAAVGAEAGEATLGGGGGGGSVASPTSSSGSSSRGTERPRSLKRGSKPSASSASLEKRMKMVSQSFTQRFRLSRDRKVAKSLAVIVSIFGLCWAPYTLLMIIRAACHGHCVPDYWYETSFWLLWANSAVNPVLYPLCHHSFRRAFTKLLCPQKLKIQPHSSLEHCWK
In short: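 Membranes were incubated with 2.5 nM [3H]-RAMH for 2 h at 22 C in 50 mM Tris-HCl pH 7.4 with 10 mM MgCl2. Nonspecific binding was taken with 10 μM RAMH. Bound ligand was filtered and counted.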

[11] = biological target: D(2) dopamine receptor (Homo sapiens) (UniProt P14416); assay: Agonist activity at human dopamine D2 receptor expressed in CHO cells assessed as decrease of Akt phosphorylation at Ser473 in presence of raclopride; type: functional, cell-based; in short: as §1
[12] = Displacement of [3H]-SCH23390 from dopamine D1 receptor high binding affinity site in lamb brain striatum membranes at 25 uM; type: cell membranes, Ovis aries, Membrane; in short: as §2
[13] = biological target: Cannabinoid receptor 1 (Homo sapiens) (UniProt P21554); assay: Displacement of [3H]-CP55940 from CB1 receptor
Cannabinoid receptor 1 (Homo sapiens), sequence (P21554 whole entry): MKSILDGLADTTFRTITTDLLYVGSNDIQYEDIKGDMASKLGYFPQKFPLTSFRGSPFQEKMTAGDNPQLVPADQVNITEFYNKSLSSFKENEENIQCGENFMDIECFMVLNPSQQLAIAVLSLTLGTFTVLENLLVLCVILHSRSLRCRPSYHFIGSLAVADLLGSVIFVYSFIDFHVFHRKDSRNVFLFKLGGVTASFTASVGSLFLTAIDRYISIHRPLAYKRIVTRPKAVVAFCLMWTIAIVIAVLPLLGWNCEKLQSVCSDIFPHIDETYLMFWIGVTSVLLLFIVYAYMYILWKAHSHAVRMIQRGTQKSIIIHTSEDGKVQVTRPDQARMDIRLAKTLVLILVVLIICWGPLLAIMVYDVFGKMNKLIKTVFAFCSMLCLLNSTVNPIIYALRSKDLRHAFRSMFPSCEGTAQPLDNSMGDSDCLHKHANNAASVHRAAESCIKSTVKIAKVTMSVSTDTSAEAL
In short: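 Membranes in siliconated tubes were incubated with 0.5 nM [3H]-CP 55940 for 2 h at 22 C in Tris-HCl pH 7.4 with 10 mM MgCl2 and 1 mg/mL fatty acid-free BSA. BSA was also in the filter presoak and wash. Nonspecific binding was taken with 10 μM CP55940.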

[14] = biological target: D(2) dopamine receptor (Homo sapiens) (UniProt P14416); assay: Agonist activity at human dopamine D2 receptor expressed in CHO cells assessed as increase of ERK1/2 phosphorylation in presence of raclopride; type: functional, cell-based; in short: as §1
[15] = biological target: Metabotropic glutamate receptor 1 (Homo sapiens) (UniProt Q13255); assay: Displacement of [3H]-quisqualic acid from mGlu1 receptor; in short: as §4
Metabotropic glutamate receptor 1 (Homo sapiens), sequence (Q13255 19-1194 limits assumed): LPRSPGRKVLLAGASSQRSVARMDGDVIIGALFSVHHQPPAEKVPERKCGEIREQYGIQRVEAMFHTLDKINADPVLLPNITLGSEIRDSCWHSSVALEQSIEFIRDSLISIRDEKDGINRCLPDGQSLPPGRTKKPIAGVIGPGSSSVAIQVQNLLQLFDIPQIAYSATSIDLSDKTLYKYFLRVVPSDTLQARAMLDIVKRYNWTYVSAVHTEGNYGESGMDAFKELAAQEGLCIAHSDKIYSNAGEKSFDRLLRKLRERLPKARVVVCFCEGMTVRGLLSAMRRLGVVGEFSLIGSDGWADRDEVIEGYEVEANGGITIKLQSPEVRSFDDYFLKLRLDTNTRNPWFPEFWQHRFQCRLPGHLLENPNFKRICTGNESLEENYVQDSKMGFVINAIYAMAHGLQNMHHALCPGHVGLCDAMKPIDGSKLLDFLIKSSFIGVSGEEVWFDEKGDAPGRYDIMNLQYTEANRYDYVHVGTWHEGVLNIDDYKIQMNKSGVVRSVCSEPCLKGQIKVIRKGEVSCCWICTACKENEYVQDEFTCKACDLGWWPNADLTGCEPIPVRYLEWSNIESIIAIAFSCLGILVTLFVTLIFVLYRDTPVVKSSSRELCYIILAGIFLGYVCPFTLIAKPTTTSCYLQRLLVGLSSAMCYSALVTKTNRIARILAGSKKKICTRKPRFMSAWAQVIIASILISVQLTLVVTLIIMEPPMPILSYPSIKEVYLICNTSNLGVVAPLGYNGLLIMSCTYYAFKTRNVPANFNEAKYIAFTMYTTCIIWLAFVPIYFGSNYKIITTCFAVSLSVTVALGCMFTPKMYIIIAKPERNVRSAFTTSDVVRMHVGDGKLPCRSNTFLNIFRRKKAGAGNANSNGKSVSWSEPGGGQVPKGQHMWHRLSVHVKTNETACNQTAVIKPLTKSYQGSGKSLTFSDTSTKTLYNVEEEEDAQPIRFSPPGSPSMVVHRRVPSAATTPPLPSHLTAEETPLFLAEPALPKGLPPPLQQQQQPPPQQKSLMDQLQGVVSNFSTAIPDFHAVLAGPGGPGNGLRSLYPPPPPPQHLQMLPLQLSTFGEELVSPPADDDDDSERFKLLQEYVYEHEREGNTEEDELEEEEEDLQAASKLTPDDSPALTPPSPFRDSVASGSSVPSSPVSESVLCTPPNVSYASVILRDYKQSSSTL

D(3) dopamine receptor [16] = biological target: T1, D(3) dopamine receptor; assay: Displacement of [3H]-raclopride from human dopamine D3 receptor low binding affinity site expressed in CHO cells; type: cell-based; in short: as §3
[17] = biological target: D(1A) dopamine receptor (Homo sapiens) (UniProt P21728); assay: Agonist activity at human dopamine D1 receptor expressed in CHO cells assessed as increase of ERK1/2 phosphorylation in presence of SCH23390; type: functional, cell-based; in short: as §1
[18] = biological target: D(1A) dopamine receptor (Homo sapiens) (UniProt P21728); assay: Agonist activity at human dopamine D1 receptor expressed in CHO cells assessed as increase of ERK1/2 phosphorylation; type: functional, cell-based; in short: as §1
[19] = biological target: D(1A) dopamine receptor (Homo sapiens) (UniProt P21728); assay: Agonist activity at human dopamine D1 receptor expressed in CHO cells assessed as decrease of Akt phosphorylation at Ser473; type: functional, cell-based; in short: as §1

Somatostatin receptor type 5 (Homo sapiens), sequence (P35346 whole entry): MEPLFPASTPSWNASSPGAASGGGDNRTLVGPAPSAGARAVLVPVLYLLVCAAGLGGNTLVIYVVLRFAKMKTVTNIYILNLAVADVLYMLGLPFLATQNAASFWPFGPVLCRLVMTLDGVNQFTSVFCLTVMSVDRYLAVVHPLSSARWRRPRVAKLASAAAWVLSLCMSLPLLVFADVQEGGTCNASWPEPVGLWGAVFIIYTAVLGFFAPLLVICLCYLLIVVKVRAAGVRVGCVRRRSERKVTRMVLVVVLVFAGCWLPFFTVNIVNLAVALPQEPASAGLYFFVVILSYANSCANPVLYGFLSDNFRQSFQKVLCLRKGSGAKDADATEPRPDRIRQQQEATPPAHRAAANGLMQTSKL

Structure (SMILES): CN1C[C@H](C(=O)N[C@@H](Cc2ccc([N+](=O)[O-])cc2)C(=O)N[C@@H](Cc2ccc(F)cc2)C(=O)N2CCCC(C(=O)NCCCCCC(=O)NCCCC[C@H](NC(=O)CCCC[C@H]3SC[C@H]4NC(=O)N[C@H]43)C(N)=O)C2)C=C2c3cccc4[nH]cc(c34)C[C@H]21 (some centres undefined)
- Activity [1]: inactive
- Activity [2]: inactive
- Kd [3]: 17 nM
- Kd [4]: 9000 nM
- Activity [5]: Dose-dependent effect
- Activity [6]: Dose-dependent effect
- Kd [7]: 1500 nM
- Kd (D(3) dopamine receptor [8]): 23 nM
- Activity [9]: inactive
- Activity [10]: inactive
- Activity [11]: inactive
- Kd [12]: 56 nM
- Activity [13]: inactive
- Activity [14]: inactive
- Activity [15]: inactive
- Kd (D(3) dopamine receptor [16]): 93 nM
- Activity [17]: inactive
- Activity [18]: Dose-dependent effect
- Activity [19]: Dose-dependent effect
